Bioassay records deposited in PubChem by The Scripps Research Institute Molecular Screening Center.
PAFAH1B3 FP inh = blocks human PAF acetylhydrolase 1B catalytic subunit 3. Q15102. recombinant PAFAH1B3, FP-rhodamine probe, fluorescence polarization. inhibition, % at 3.39 µM. actives 0.28% (n = 340,000);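 active = inhibition above the screen-wide average of all tested compounds plus 3 SD, cut at about 25% in these data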
PAFAH1B2 FP inh = inhibitors of human PAFAH1B2 | actives 1.2% (n = 340,000) | inhibition, % at 3.39 µM | recombinant PAFAH1B2, FP-rhodamine activity probe, fluorescence polarization | AID 492953;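 active = inhibition above the mean of all tested compounds plus 3 SD, cut at about 24% in these data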
Target sequence (P68402 whole entry, looked up): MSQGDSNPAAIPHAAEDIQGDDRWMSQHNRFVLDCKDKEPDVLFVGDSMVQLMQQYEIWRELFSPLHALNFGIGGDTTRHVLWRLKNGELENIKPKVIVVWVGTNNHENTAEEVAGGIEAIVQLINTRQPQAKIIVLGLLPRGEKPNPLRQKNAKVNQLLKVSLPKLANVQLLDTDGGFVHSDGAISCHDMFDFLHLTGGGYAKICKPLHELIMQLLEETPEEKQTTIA
pPAFAH inh = inhibitors of human plasma PAF acetylhydrolase (pPAFAH) | Q13093 | actives 1.5% (n = 330,000) | inhibition, % at 3.39 µM | recombinant pPAFAH, FP-rhodamine probe fluorescence polarization;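 active = inhibition above the mean inhibition across the screen plus 3 SD, cut at about 25% in these data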;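 note: inhibitors block binding of the rhodamine activity-based probe so polarization drops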
PAFAH2 inh = inhibitors of human PAFAH2; Q99487; recombinant PAFAH2, FP-rhodamine activity probe, fluorescence polarization; inhibition, % at 3.39 µM; actives 0.99% (n = 340,000);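 active = inhibition above the mean over all tested compounds plus 3 SD, cut at about 30% in these data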;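 note: inhibitors block probe labeling of enzyme so polarization drops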
ARFGAP1 inh = inhibits rat ARF GTPase activating protein 1; actives 0.26% (n = 360,000); Arfgap1-stimulated ARF1 GTP hydrolysis, GDP FP detection; AID 651572; inhibition, % at 16.5 µM; Q62848;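 active = inhibition above a per-plate limit, mean inhibition of low control wells plus 3 SD, cut at about 25% in these data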
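Material: rat Arfgap1 catalytic domain, aa 1-136; also added: human ARF1(Δ1-17)-GTP substrate; compound dosing: one concentration, 16.5 µM, DMSO 1.26%; incubation: GTP hydrolysis reaction 2 h at 25 °C; measured by: Tracer-displacement fluorescence polarization with EDTA stop, 620/688 nm; evaluation: % inhibition from polarization; repeats: one replicate per compound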
ASAP1 inh = blocks human ASAP1-stimulated Arf1 GTP hydrolysis; Q9ULH1; GDP FP detection; inhibition, % at 16.5 µM; actives 0.19% (n = 360,000); AID 624377; in the data active = inhibition above about 25%
Target sequence (Q9ULH1 325-724 limits assumed): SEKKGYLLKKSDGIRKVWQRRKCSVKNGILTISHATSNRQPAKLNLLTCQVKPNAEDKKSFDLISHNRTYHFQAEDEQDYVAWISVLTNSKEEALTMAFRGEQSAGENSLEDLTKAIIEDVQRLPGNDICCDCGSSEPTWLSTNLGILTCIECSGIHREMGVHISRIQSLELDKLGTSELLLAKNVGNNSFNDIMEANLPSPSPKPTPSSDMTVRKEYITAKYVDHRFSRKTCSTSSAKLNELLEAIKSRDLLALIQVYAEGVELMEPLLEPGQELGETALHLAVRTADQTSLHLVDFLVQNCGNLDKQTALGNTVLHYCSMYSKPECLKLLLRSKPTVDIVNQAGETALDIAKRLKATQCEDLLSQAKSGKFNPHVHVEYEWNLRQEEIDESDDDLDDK
pPAFAH FP conf = confirmation of human plasma PAF acetylhydrolase (pPAFAH) inhibitors. shares compounds with pPAFAH inh. recombinant pPAFAH, FP-Rh probe fluorescence polarization. inhibition, % at 3.39 µM. actives 72% (n = 2,300). AID 463230;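 active = mean inhibition of the triplicate above the hit cutoff set for the earlier primary screen, cut at about 25% in these data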
Large screens that a line does not name were inactive (follow-up assays come after a bar, where shown). This is a sample that favours compounds with a hit; in the whole collection about 2.7% have one here.

CNc1ccc2nc3ccccc3[n+](C)c2c1	PAFAH1B3 FP inh 100, PAFAH1B2 FP inh 99, pPAFAH inh 88, PAFAH2 inh 108 | pPAFAH FP conf 81
CCCN1CCc2cccc3c2[C@H]1Cc1ccc(O)c(O)c1-3	pPAFAH inh 33.7 (no result: ARFGAP1 inh, ASAP1 inh)
COc1ccc(OC)c(N2C(=O)/C(=C/c3ccco3)C(=O)NC2=S)c1	pPAFAH inh 87.1 (no result: PAFAH1B3 FP inh, PAFAH1B2 FP inh, PAFAH2 inh, ARFGAP1 inh, ASAP1 inh)
C[n+]1c2ccccc2nc2ccc(NCCO)cc21	PAFAH1B3 FP inh 82, PAFAH1B2 FP inh 72, pPAFAH inh 72, PAFAH2 inh 83 | pPAFAH FP conf 58
CCN(CC)c1ccc(N=Cc2c(O)n(CCc3ccc(OC)c(OC)c3)c(=O)[nH]c2=O)cc1	none
O=C(C1CC(c2ccc(Cl)c(Cl)c2)=NO1)N1CCC2(CC1)OCCO2 (centres undefined)	pPAFAH inh 61, PAFAH2 inh 41 | pPAFAH FP conf 50
Nc1c(C(=O)NCC2CCCO2)c2nc3ccccc3nc2n1Cc1ccco1 (centres undefined)	pPAFAH inh 25.3
CC(C)CN(CC(C)C)c1ccc(C=C2C(=O)NC(=S)NC2=O)cc1[N+](=O)[O-]	PAFAH1B2 FP inh 34, PAFAH2 inh 38
BrCC(Br)C1CCC(Br)C(Br)C1 (centres undefined)	PAFAH1B2 FP inh 51.0
COc1cc(/C=C2\C(=O)NC(=O)N(c3ccccc3)C2=O)cc(OC)c1O	none
O=C1NCN(c2ccccc2)C12CCN(C(c1ccnc3ccccc13)c1nnnn1-c1ccc3c(c1)OCCO3)CC2 (centres undefined)	none (no result: PAFAH1B3 FP inh, PAFAH1B2 FP inh, pPAFAH inh, PAFAH2 inh)
C[C@]12CCC3[C@@H](CCC4=CC(=O)CC[C@@]43C=O)C1CCC2=O (some centres undefined)	none
CN(C)C1C(=O)C(C(N)=O)=C(O)C2(O)C(=O)C3=C(O)c4c(O)cccc4C(C)(O)C3C(O)C12 (centres undefined)	PAFAH1B3 FP inh 26, pPAFAH inh 73 | pPAFAH FP conf inactive
Cc1ccc(S(=O)(=O)N2Cc3cc(-c4cccc(F)c4)ccc3-n3nncc3C2)cc1	none (no result: PAFAH1B3 FP inh, PAFAH1B2 FP inh, pPAFAH inh, PAFAH2 inh)
Oc1c(Br)c(Br)c(Br)c(Br)c1Br	PAFAH1B2 FP inh 41.3, pPAFAH inh 32.4 (no result: ARFGAP1 inh, ASAP1 inh)
CCN(CC)c1ccc(N=Cc2c(O)n(-c3cc(OC)ccc3OC)c(=O)[nH]c2=O)cc1	pPAFAH inh 38 | pPAFAH FP conf inactive
O=C(C1CC(c2ccc(F)cc2)=NO1)N1CCC2(CC1)OCCO2 (centres undefined)	none
Cc1ccc(CN2C(=O)CN=C(c3ccccc3)c3ccccc32)cc1	PAFAH1B2 FP inh 28.1
FC(F)(F)c1ccccc1N1CC1c1ccncc1 (centres undefined)	none
O=c1[nH]c(O)c(/C=C2/C=CC(c3cc(Cl)ccc3Cl)=N2)c(=O)[nH]1	PAFAH1B3 FP inh 48, PAFAH1B2 FP inh 76
Cc1oc(-c2ccccc2)nc1CN1C(=O)CN=C(c2ccccc2)c2ccccc21	none
Cc1cc(/C=C2\C(=O)NC(=O)N(Cc3ccccc3)C2=O)c(C)n1-c1ccc(Cl)c(C(=O)O)c1	pPAFAH inh 28, PAFAH2 inh 43
O=C(NCCN1CCC2(CC1)C(=O)NCN2c1ccccc1)c1ccc(F)cc1	none (no result: PAFAH1B3 FP inh, PAFAH1B2 FP inh, pPAFAH inh, PAFAH2 inh)
O=C(COc1ccccc1)N1CCN(CCN2C(=O)c3cccc4cccc(c34)C2=O)CC1	none
Cc1ccccc1C(=O)NCCN1CCC2(CC1)C(=O)NCN2c1ccccc1	none (no result: PAFAH1B3 FP inh, PAFAH1B2 FP inh, pPAFAH inh, PAFAH2 inh)
N#CC(C#N)=NNc1ccc(S(N)(=O)=O)cc1	PAFAH1B3 FP inh 32, pPAFAH inh 30
C=CCC1([C@@H](C)CCC)C(=O)NC(=O)NC1=O	none
NC(=O)c1c(NC(=O)c2ccc(S(=O)(=O)N(CCCl)CCCl)cc2)sc2c1CCCCC2	none (no result: ARFGAP1 inh, ASAP1 inh)
O=C1NC(=O)C(=Cc2ccc(-c3ccc(F)cc3O)o2)C(=O)N1	PAFAH1B2 FP inh 32
O=C(O)CCC(=O)NCCC1=c2ccccc2=N/C1=C\c1c(O)n(Cc2ccc(F)cc2)c(=S)[nH]c1=O	PAFAH1B2 FP inh 41, PAFAH2 inh 38
CN1C2CCC1C(C(=O)Oc1ccccc1)C(c1ccc(Cl)cc1)C2 (centres undefined)	none (no result: PAFAH1B3 FP inh, PAFAH1B2 FP inh, pPAFAH inh, PAFAH2 inh)
O=c1[nH]c2ccccc2n1C1CCN(C(c2cc3ccccc3o2)c2nnnn2-c2ccc3c(c2)OCCO3)CC1 (centres undefined)	none (no result: PAFAH1B3 FP inh, PAFAH1B2 FP inh, pPAFAH inh, PAFAH2 inh)
O=C(COC(=O)Cc1ccccc1)Nc1ccc(SC(F)F)cc1	pPAFAH inh 36 | pPAFAH FP conf 29
Nc1nnc(CCN2CCCCC2)s1	none
CCN(CC)c1ccc(N=Cc2c(O)n(Cc3ccco3)c(=O)[nH]c2=O)cc1	pPAFAH inh 46 | pPAFAH FP conf inactive
O=C1NCN(c2ccccc2)C12CCN(C(c1cc3ccccc3o1)c1nnnn1Cc1ccccc1)CC2 (centres undefined)	none (no result: PAFAH1B3 FP inh, PAFAH1B2 FP inh, pPAFAH inh, PAFAH2 inh)
COC(=O)C1=C(c2ccc(OCc3ccccc3)cc2)C[C@@H]2CC[C@H]1N2C(=O)NCc1ccc2c(c1)OCO2	none (no result: PAFAH1B3 FP inh, PAFAH1B2 FP inh, pPAFAH inh, PAFAH2 inh)
Cc1cccc(-n2c(=S)[nH]c3ccccc3c2=O)n1	none
CCN(CC)c1ccc(C=C2C(=O)NC(=S)NC2=O)cc1	none
CN(C)C(=O)Oc1noc2cc(Cl)ccc12	pPAFAH inh 43, PAFAH2 inh 41 | pPAFAH FP conf 52
c1cncc(C2CCCCN2)c1 (centres undefined)	none
Cc1cc(/C=C2\C(=O)NC(=O)N(Cc3ccco3)C2=O)c(C)n1-c1ccc(C(=O)O)cc1	none
Cc1cc(C)cc(N2C(=O)NC(=O)/C(=C/c3cccn3-c3ccc(Cl)cc3)C2=O)c1	PAFAH1B2 FP inh 48, PAFAH2 inh 42
COCCN1C(=O)NC(=O)/C(=C\c2ccc(Br)cc2)C1=O	none
COC(=O)C(O)(c1ccc(NC(=O)Oc2ccccc2)cc1)C(F)(F)F (centres undefined)	none
COc1ccc(N2C(=O)/C(=C/c3ccc(C)o3)C(=O)NC2=S)cc1	none (no result: pPAFAH inh)
COc1ccc(-c2nc3ccccc3c(=O)n2-c2ccc(OC)cc2)cc1	none
CCN(CCO)c1ccc(N=Cc2c(O)n(C)c(=S)[nH]c2=O)cc1	pPAFAH inh 37 (no result: PAFAH1B3 FP inh, PAFAH1B2 FP inh, PAFAH2 inh) | pPAFAH FP conf inactive
O=C(N/N=C/c1c(O)n(Cc2ccc(F)cc2)c(=O)[nH]c1=O)c1ccccc1	PAFAH1B2 FP inh 35
C/C(=N\NC(=O)c1ccccc1O)c1c(O)n(C2CCCCC2)c(=O)[nH]c1=O	pPAFAH inh 26
CN1C[C@H](CNC(=O)OCc2ccccc2)C[C@@H]2c3cccc4c3c(cn4C)C[C@H]21	pPAFAH inh 27
